These results are taken from ChEMBL document CHEMBL4393654, “Discovery and Early Clinical Development of an Inhibitor of 5-Lipoxygenase Activating Protein (AZD5718) for Treatment of Coronary Artery Disease” (J Med Chem, 2019).

The structures appear in SMILES notation. In brackets after ≈: the same amount, converted by molar mass. Activity calls are given as the source filed them. No cut-off for these calls is given here.

Data set [1] addresses T1, Arachidonate 5-lipoxygenase-activating protein (Homo sapiens) (UniProt P20292).
T1 sequence (whole entry): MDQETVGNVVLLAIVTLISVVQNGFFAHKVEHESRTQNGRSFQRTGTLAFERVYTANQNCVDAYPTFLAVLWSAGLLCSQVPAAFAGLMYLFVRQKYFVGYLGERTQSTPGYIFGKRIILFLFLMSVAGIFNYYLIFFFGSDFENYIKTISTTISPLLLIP
Put plainly: Inhibition of FLAP in human whole blood assessed as reduction in calcium ionophore-stimulated LTB4 production preincubated for 4 hrs followed by calcium ionophore stimulation and measured after 20 mins by EIA. In kind it is tissue-based. The method in brief:
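Fresh human whole blood was incubated with compound for 4 h, then stimulated with calcium ionophore, and LTB4 production was measured as the 5-LO pathway read-out. IC50 was also converted to a free value: IC50 × (Fu/100), where Fu = 100 − human plasma protein binding (%).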

Another data set concerns THP-1. As to the kind of experiment: Cytotoxicity against human THP1 cells assessed as reduction in cell viability measured after 48 hrs by resazurin assay. In kind it is cell-based. To be noted: THP-1, 48 h. On the technique in general: Alamar Blue is a resazurin reagent that responds to reducing activity.
For the next data set, the system named is HepG2. As to the kind of experiment: Cytotoxicity against human HepG2 cells assessed as reduction in ATP depletion in presence of glucose/galactose. In kind it is cell-based.
The target in data set [2] is Prostaglandin G/H synthase 1 (Homo sapiens) (UniProt P23219). As to the kind of experiment: Activity at COX1 in human whole blood assessed as effect on […] production by EIA. In kind it is tissue-based.
Data set [3] addresses T2, Prostaglandin G/H synthase 2 (Homo sapiens) (UniProt P35354).
T2 sequence (whole entry): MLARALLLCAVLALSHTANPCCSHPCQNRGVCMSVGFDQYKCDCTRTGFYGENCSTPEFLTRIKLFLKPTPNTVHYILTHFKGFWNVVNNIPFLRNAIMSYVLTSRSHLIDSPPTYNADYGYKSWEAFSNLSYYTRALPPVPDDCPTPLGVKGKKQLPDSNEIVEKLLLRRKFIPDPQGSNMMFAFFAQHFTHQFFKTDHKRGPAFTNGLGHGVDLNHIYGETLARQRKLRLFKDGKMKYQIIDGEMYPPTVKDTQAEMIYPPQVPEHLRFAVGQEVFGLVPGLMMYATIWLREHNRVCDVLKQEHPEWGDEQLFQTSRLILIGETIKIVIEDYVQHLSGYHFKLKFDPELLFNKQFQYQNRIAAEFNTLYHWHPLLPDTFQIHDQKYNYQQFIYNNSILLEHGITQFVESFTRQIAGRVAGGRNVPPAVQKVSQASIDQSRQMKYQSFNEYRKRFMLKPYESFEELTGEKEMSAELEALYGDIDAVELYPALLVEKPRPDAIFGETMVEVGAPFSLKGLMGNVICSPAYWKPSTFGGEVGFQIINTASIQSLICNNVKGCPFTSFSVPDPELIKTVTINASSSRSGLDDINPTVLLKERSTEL
As to the kind of experiment: Activity at COX2 in human whole blood assessed as effect on LPS-induced PGE2 production preincubated for 15 mins followed by LPS-stimulation and measured after overnight incubation by EIA. Format: tissue-based.

Data set [4] can be described thus: Octanol-phosphate buffer partition co-efficient, log D of the compound at pH 7.4 after 2 hrs by LC-MS/MS-based shake flask method. Format: physicochemical. The essentials:
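Distribution between octanol and water at pH 7.4.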

Data set [5] can be described thus: Aqueous solubility of the compound in pH 7.4 phosphate buffer measured after 24 hrs by LC-MS/MS-based shake flask method. In kind it is physicochemical.
Data set [6] deals with T3, Arachidonate 5-lipoxygenase-activating protein (Homo sapiens, UniProt P20292).
T3 sequence (P20292 whole entry): T1 sequence (whole entry)
Put plainly: Inhibition of [3H]MK0591 binding to human FLAP expressed in […] cell membranes measured after 60 to 80 mins by microbeta scintillation counting method.

Data set [7] is described as follows: Intrinsic clearance in human hepatocytes assessed per million cells at 1 uM measured after 2 to 60 mins by LC-MS/MS analysis. In kind it is ADME, cell-based, Hepatocyte. The note with it: read-out: CLH.
A short description of data set [8]: Intrinsic clearance in rat hepatocytes assessed per million cells at 1 uM measured after 2 to 60 mins by LC-MS/MS analysis. Format: ADME, cell-based, Hepatocyte. The note with it: read-out: CLH. The essentials:
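Rat hepatocyte incubation of the compound; intrinsic clearance measured after incubation.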

The nature of data set [9]: Passive apparent permeability across apical to basolateral side in human Caco2 cells at pH 6.5. In kind it is ADME, cell-based. The note with it: Caco-2, pH 6.5. The essentials: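 Passive permeability across Caco-2 monolayers, measured in the A to B direction at pH 6.5.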
(In general: Passage across Caco-2 layers is used to estimate intestinal permeability.)

Data set [10] is described as follows: Mutagenicity in Salmonella typhimurium TA98 in presence of rat S9 fraction by Ames test. Format: toxicity, subcellular. To be noted: salmonella enterica subsp. enterica serovar typhimurium. The method in brief:
(§1)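 Ames bacterial mutagenicity test in S. typhimurium TA98 and TA100. Run with and without metabolic activation by rat S9 fraction.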
(In the Ames test, an excess of revertant colonies over the control signals mutagenicity.)

The nature of data set [11]: Mutagenicity in Salmonella typhimurium TA98 in absence of rat S9 fraction by Ames test. In kind it is toxicity. The note with it: salmonella enterica subsp. enterica serovar typhimurium. The essentials: as §1
A short description of data set [12]: Mutagenicity in Salmonella typhimurium TA100 in presence of rat S9 fraction by Ames test. Format: toxicity, subcellular. To be noted: salmonella enterica subsp. enterica serovar typhimurium. The method in brief:
as §1

The nature of data set [13]: Mutagenicity in Salmonella typhimurium TA100 in absence of rat S9 fraction by Ames test. Format: toxicity. To be noted: salmonella enterica subsp. enterica serovar typhimurium. The method in brief: as §1

Prostaglandin G/H synthase 1 (Homo sapiens), sequence (P23219 whole entry): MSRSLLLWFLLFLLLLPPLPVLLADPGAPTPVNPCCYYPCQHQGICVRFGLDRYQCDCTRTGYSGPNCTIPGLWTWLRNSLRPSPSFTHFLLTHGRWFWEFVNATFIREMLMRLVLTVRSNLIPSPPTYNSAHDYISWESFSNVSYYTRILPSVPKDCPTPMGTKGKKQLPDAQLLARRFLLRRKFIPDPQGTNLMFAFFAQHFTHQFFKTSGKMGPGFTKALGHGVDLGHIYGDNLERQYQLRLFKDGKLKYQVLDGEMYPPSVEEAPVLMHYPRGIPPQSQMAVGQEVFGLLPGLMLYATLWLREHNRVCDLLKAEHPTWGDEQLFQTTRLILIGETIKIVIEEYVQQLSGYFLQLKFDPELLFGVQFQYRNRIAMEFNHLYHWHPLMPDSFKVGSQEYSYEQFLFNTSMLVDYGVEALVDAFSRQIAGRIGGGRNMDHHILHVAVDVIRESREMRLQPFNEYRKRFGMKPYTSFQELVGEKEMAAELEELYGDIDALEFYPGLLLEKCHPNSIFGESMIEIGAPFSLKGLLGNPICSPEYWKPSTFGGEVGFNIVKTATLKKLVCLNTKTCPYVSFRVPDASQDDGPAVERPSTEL

For the molecule `Cc1cc(-c2ccc(C(=O)[C@@H]3CCCC[C@H]3C(=O)Nc3cnn(C)c3S(N)(=O)=O)cc2)n[nH]1`, the fIC50 in data set [1] worked out at 6.5 nM. The IC50 in the data set with THP-1 and with HepG2 was above 250000 nM in each case. In addition, the outcome in data set [2] and in [3] was inactive.
The molecule `Cc1cc(-c2ccc(C(=O)[C@@H]3CCCC[C@H]3C(=O)Nc3cnn(C)c3C(=O)NO)cc2)[nH]n1` returned a logD at 2 h in data set [4] of 2.1. Also, the solubility (thermodynamic) at 24 h in [5] came to 224 µM (≈ 101 µg/mL). Further, in [6], the IC50 was 47 nM.
`Cc1cc(-c2ccc(C(=O)[C@@H]3CCCC[C@H]3C(=O)Nc3cn(C)nc3C)cc2)n[nH]1` returned a logD at 2 h in data set [4] of 3.1. The same molecule returned a solubility (thermodynamic) at 24 h in data set [5] of 225 µM (≈ 91.2 µg/mL). Further, in data set [6], the IC50 worked out at 59 nM. Also, the fIC50 in data set [1] amounted to 7.4 nM. The hepatocyte CLint at 1 µM in data set [7] was 4 µL/min/1e6 cells; in data set [8] it was 12.8 µL/min/1e6 cells. Besides, in [9], the Papp A→B is 20.5 ×10⁻⁶ cm/s. The Activity result in data set [10], in [11], in data set [12] and in [13] was “Non-Toxic” in each case.
In [4], `Cc1cc(-c2ccc(C(=O)[C@@H]3CCCC[C@H]3C(=O)Nc3c(C)nn(C)c3C(N)=O)cc2)n[nH]1` displayed a logD at 2 h of 2.6. For the same molecule, the thermodynamic solubility at 24 h in data set [5] was found to be 399 µM (≈ 179 µg/mL). This molecule also showed an IC50 in [6] of 101 nM. Moreover, the fIC50 in [1] came to 8 nM. Further, the hepatocyte CLint at 1 µM is below 1 µL/min/1e6 cells in data set [7] and 5.7 µL/min/1e6 cells in data set [8]. The Papp A→B in data set [9] was determined as 1.4 ×10⁻⁶ cm/s. Moreover, the Activity entry in data set [10], in data set [11], in data set [12] and in data set [13] was “Toxic” each time.
On to `Cc1cc(-c2ccc(C(=O)[C@@H]3CCCC[C@H]3C(=O)Nc3c(C(N)=O)n[nH]c3C)cc2)n[nH]1`, for which the fIC50 in [1] came out at 96 nM.
In [4], `Cc1cc(-c2ccc(C(=O)[C@@H]3CCCC[C@H]3C(=O)Nc3cnn(C)c3C(=O)O)cc2)[nH]n1` displayed a logD at 2 h of 0.2. The molecule also returned a solubility (thermodynamic) at 24 h in [5] of 599 µM (≈ 261 µg/mL). Also, in data set [6], the IC50 was determined as 17 nM. Besides, in data set [1], the fIC50 was 570 nM. For the same molecule, in data set [7], the hepatocyte CLint at 1 µM was found to be 3.2 µL/min/1e6 cells. For the same molecule, the Papp A→B in data set [9] worked out at 0.21 ×10⁻⁶ cm/s.
`CCn1ncc(NC(=O)[C@@H]2CCCC[C@H]2C(=O)c2ccc(-c3cc(C)n[nH]3)cc2)c1C(N)=O` came in with a logD at 2 h in data set [4] of 2.9. The thermodynamic solubility at 24 h in data set [5] came out at 329 µM (≈ 148 µg/mL). Besides, in data set [1], the fIC50 was determined as 16 nM. In addition, the hepatocyte CLint at 1 µM in data set [7] stood at 4.9 µL/min/1e6 cells; in data set [8], 8.6 µL/min/1e6 cells. Moreover, the Papp A→B in [9] was 9.2 ×10⁻⁶ cm/s. Further, the Activity result in [10], in [11], in data set [12] and in data set [13] was “Toxic” each time.
On to `Cc1cc(-c2ccc(C(=O)[C@@H]3CCCC[C@H]3C(=O)Nc3cnn(C)c3C(N)=O)cc2)[nH]n1`, for which, in data set [4], the logD at 2 h turned out to be 2.6. The same molecule had a solubility (thermodynamic) at 24 h in [5] of 475 µM (≈ 206 µg/mL). Also, in data set [1], the fIC50 is 13 nM. The hepatocyte CLint at 1 µM in data set [7] came to 3 µL/min/1e6 cells; in data set [8], 6.5 µL/min/1e6 cells. In [9], the Papp A→B is 2.6 ×10⁻⁶ cm/s. Also, the Activity entry in data set [10], in [11], in [12] and in [13] was “Toxic” throughout.
Regarding `Cc1cc(-c2ccc(C(=O)[C@@H]3CCCC[C@H]3C(=O)Nc3cnn(CC(N)=O)c3)cc2)[nH]n1`, the logD at 2 h in data set [4] is 2.1. Also, the thermodynamic solubility at 24 h in [5] was determined as 496 µM (≈ 216 µg/mL). This molecule also displayed an IC50 in data set [6] of 241 nM. Moreover, the fIC50 in [1] was found to be 487 nM.
Molecule `Cc1cc(-c2ccc(C(=O)[C@@H]3CCCC[C@H]3C(=O)Nc3c(C(N)=O)n[nH]c3C)cc2)[nH]n1` yielded a logD at 2 h in [4] of 2.3. In data set [5], this molecule returned a thermodynamic solubility at 24 h of 402 µM (≈ 175 µg/mL). The hepatocyte CLint at 1 µM in data set [7] was determined as 6.7 µL/min/1e6 cells; in data set [8] it was 14.4 µL/min/1e6 cells. Also, the Papp A→B in data set [9] is 0.15 ×10⁻⁶ cm/s.
Turning to `Cc1cc(-c2ccc(C(=O)[C@@H]3CCCC[C@H]3C(=O)Nc3cn(C)nc3C(N)=O)cc2)[nH]n1`, the fIC50 in data set [1] was 22 nM.
On to `Cc1cc(-c2ccc(C(=O)[C@@H]3CCCC[C@H]3C(=O)Nc3cn(C)nc3C(N)=O)cc2)n[nH]1`, for which the thermodynamic solubility at 24 h in [5] was 60 µM (≈ 26.1 µg/mL). Besides, the hepatocyte CLint at 1 µM in [7] turned out to be 12.4 µL/min/1e6 cells; in [8], 14 µL/min/1e6 cells. Moreover, the Activity result in data set [10], in data set [11], in data set [12] and in data set [13] was “Non-Toxic” each time.

For orientation: IC50 means the concentration that gives 50% inhibition. What is called logD is lipophilicity at a set pH, counting ionised and neutral species. As usually defined, the solubility (thermodynamic) is solubility found after equilibrating the solid with the medium. As usually defined, the Papp A→B is the apparent permeability from the apical to the basolateral side of a cell layer.
